Data as given in paper PMC9052103 (RSC Advances, 2020).
Like-named read-outs stand apart in the source and are kept apart here.

How the values were obtained:
[1] = test system: S. epidermidis ATCC 12228; experiment: MIC, 96-well microtiter broth dilution; assay type: cell-based
[2] = test system: S. aureus ATCC BAA-1720; experiment: MIC, 96-well microtiter broth dilution; assay type: cell-based; details: for MIC S. aureus ATCC BAA-1720: MRSA
[3] = test system: K. pneumoniae ATCC BAA-2470; experiment: MIC, 96-well microtiter broth dilution; assay type: cell-based; details: NDM-1 expressing strain
[4] = test system: S. aureus ATCC 29213; experiment: MIC, 96-well microtiter broth dilution; assay type: cell-based; details: for MIC S. aureus ATCC 29213: Table 2; for MIC: Staphylococcus aureus
[5] = test system: E. faecium ATCC 700221; experiment: MIC, 96-well microtiter broth dilution; assay type: cell-based; details: for MIC E. faecium ATCC 700221: Vancomycin-resistant strain, Table 2
[6] = test system: S. aureus ATCC BAA-44; experiment: MIC, 96-well microtiter broth dilution; assay type: cell-based
[7] = test system: S. aureus ATCC BAA-1747; experiment: MIC, 96-well microtiter broth dilution; assay type: cell-based; details: for MIC S. aureus ATCC BAA-1747: MRSA
[8] = test system: B. subtilis 168; experiment: MIC, 96-well microtiter broth dilution; assay type: cell-based
[9] = test system: S. aureus ATCC BAA-41; experiment: MIC, 96-well microtiter broth dilution; assay type: cell-based; details: for MIC S. aureus ATCC BAA-41: MRSA
[10] = test system: A. baumannii ATCC 19606; experiment: MIC, 96-well microtiter broth dilution; assay type: cell-based; details: Multi-drug resistant strain
[11] = biological target: T1, S. aureus FtsZ (Staphylococcus aureus, UniProt P0A031); experiment: Light-scattering assay of FtsZ polymerization; assay type: biochemical; details: for Effect on FtsZ polymerization at a concentration gradient: 0.125–0.5 μg mL^−1; for Light scattering signal compared to control (FtsZ polymerization): same concentration, 0.125 μg mL^−1
T1 sequence (P0A031 1-390): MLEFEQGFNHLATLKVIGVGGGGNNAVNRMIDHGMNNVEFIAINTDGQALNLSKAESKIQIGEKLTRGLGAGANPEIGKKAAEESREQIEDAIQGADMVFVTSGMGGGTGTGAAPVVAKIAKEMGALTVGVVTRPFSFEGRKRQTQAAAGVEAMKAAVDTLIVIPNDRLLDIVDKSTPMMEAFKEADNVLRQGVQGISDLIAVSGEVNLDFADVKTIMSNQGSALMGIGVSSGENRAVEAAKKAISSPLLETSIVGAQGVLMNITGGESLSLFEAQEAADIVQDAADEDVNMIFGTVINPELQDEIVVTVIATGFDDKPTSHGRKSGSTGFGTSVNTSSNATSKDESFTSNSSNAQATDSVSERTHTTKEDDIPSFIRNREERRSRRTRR
How it was run: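 S. aureus FtsZ (4 μM) in 50 mM MOPS pH 6.5, preincubated 10 min at 25 °C with 1% DMSO vehicle or test compound. Baseline set after adding 50 mM KCl and 10 mM MgCl2. After 10 min, 1 mM GTP added. 90° light scattering (excitation/emission 600 nm) followed for 25 min, with blank background subtracted. Rate and extent of polymerization calculated. Triplicates.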

[12] = test system: S. aureus ATCC 43300; experiment: MIC, 96-well microtiter broth dilution; assay type: cell-based; details: for MIC S. aureus ATCC 43300: MRSA
[13] = test system: E. faecium ATCC 49624; experiment: MIC, 96-well microtiter broth dilution; assay type: cell-based
[14] = test system: E. cloacae ATCC BAA-1143; experiment: MIC, 96-well microtiter broth dilution; assay type: cell-based; details: AmpC beta-lactamase expressing strain
[15] = test system: E. faecalis ATCC 29212; experiment: MIC, 96-well microtiter broth dilution; assay type: cell-based
[16] = test system: E. coli ATCC BAA-2469; experiment: MIC, 96-well microtiter broth dilution; assay type: cell-based; details: NDM-1 expressing strain
[17] = test system: P. aeruginosa ATCC BAA-2108; experiment: MIC, 96-well microtiter broth dilution; assay type: cell-based; details: Multi-drug resistant strain
[18] = test system: E. coli ATCC 25922; experiment: MIC, 96-well microtiter broth dilution; assay type: cell-based
[19] = test system: S. aureus ATCC 29213; experiment: In vitro drug resistance development, serial passage; assay type: cell-based
How it was run: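 Serial passage against S. aureus ATCC 29213: culture from the 0.5 × MIC well of the prior MIC plate diluted to 5 × 10^5 CFU mL−1 and exposed to a range of test compound concentrations. MIC read after 24 h at 37 °C. Cycle repeated 35 times. Ciprofloxacin, vancomycin and rifampin passaged in parallel.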

[20] = test system: MRSA strains; experiment: MIC, summary over MRSA strains; assay type: cell-based, S. aureus; details: Staphylococcus aureus, read-out: MIC against MRSA
[21] = test system: Z-ring in B. subtilis; experiment: Visualization of Z-ring; assay type: cell-based; details: 0.5 × MIC, 4 h
How it was run: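 B. subtilis carrying IPTG-inducible GFP-FtsZ plasmid grown in LB with 30 μg mL−1 chloramphenicol at 37 °C with shaking; overnight culture diluted to 1% in LB with 40 μM IPTG plus test compound at 0.5 × MIC, 4 h at 37 °C. Cells fixed, resuspended in PBS, placed on 0.1% (w/v) poly-L-lysine-coated slides; imaged by confocal microscopy, 40× oil immersion.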

[22] = test system: mouse fibroblast cells (L929); experiment: CCK-8 cytotoxicity assay; assay type: cell-based; details: L929, 48 h, read-out: IC50 L929
How it was run: (§1)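 Cells seeded at 5000 per well and allowed to adhere overnight at 37 °C, then exposed to test compound for 48 h. CCK-8 reagent added for a further 3 h, with absorbance read at 450 nm. Triplicates.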

[23] = biological target: SaFtsZ (Staphylococcus aureus, UniProt P0A031); experiment: SaFtsZ binding affinity assay; set-up: species or system S. aureus
How it was run: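 Fluorescence titration at 25 °C in 50 mM Tris–HCl pH 7.4, 50 mM KCl, 2 mM magnesium acetate. Test compound at 3.51 or 3.68 μM titrated with SaFtsZ in 0.4 μM steps (0.4–6.4 μM), equilibrating 2 min per step. Excitation 493 nm, emission 500–700 nm, buffer-titration background subtracted. Kd obtained by nonlinear fit to an independent-site model.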

[24] = biological target: S. aureus FtsZ (SaFtsZ) (Staphylococcus aureus, UniProt P0A031); experiment: GTPase activity assay; assay type: biochemical
How it was run: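 Phosphate-release kit assay: S. aureus FtsZ (7.3 μM) in assay buffer with 1% DMSO vehicle or varied concentrations of test compound. Reaction started with 200 μM GTP and run 30 min at room temperature. Colour reagent added for another 30 min to stop the reaction, and inorganic phosphate read at 620 nm. Triplicates.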

[25] = test system: E. coli ATCC 8739; experiment: MIC, 96-well microtiter broth dilution; assay type: cell-based; details: Escherichia coli, ATCC8739, read-out: MIC E. coli ATCC 8739
[26] = test system: human bronchial epithelium cells (16HBE); experiment: CCK-8 cytotoxicity assay; assay type: cell-based; details: 48 h, read-out: IC50 16HBE
How it was run: as §1

[27] = test system: human renal tubular epithelial cells (HK-2); experiment: CCK-8 cytotoxicity assay; assay type: cell-based; details: Epithelial cell, 48 h, read-out: IC50 HK-2
How it was run: as §1

Compound: 1-Methyl-2-((E)-4-(methylthio)styryl)-4-((Z)-(3-(3-(piperidin-1-yl)propyl)benzo[d]thiazol-2(3H)-ylidene)methyl)quinolin-1-ium iodide [Compound 4e3]
- MIC S. epidermidis ATCC 12228 [1]: 4 µg/mL
- MIC S. aureus ATCC BAA-1720 [2]: 16 µg/mL
- MIC K. pneumoniae ATCC BAA-2470 [3]: 64 µg/mL
- MIC S. aureus ATCC 29213 [4]: 8 µg/mL
- MIC E. faecium ATCC 700221 [5]: 8 µg/mL
- MIC S. aureus ATCC BAA-44 [6]: 8 µg/mL
- MIC S. aureus ATCC BAA-1747 [7]: 16 µg/mL
- MIC B. subtilis 168 [8]: 8 µg/mL
- MIC S. aureus ATCC BAA-41 [9]: 16 µg/mL
- MIC A. baumannii ATCC 19606 [10]: 64 µg/mL
- Effect on FtsZ polymerization at a concentration gradient [11]: did not show significant change
- Light scattering signal compared to control (FtsZ polymerization) [11]: almost no signal change
- MIC S. aureus ATCC 43300 [12]: 8 µg/mL
- MIC E. faecium ATCC 49624 [13]: 16 µg/mL
- MIC E. cloacae ATCC BAA-1143 [14]: 64 µg/mL
- MIC E. faecalis ATCC 29212 [15]: >64 µg/mL

Compound: 2-((E)-4-(Dimethylamino)styryl)-1-methyl-4-((Z)-(3-(3-(piperidin-1-yl)propyl)benzo[d]thiazol-2(3H)-ylidene)methyl)quinolin-1-ium iodide [Compound 4e4]
- MIC S. epidermidis ATCC 12228 [1]: 2 µg/mL
- MIC S. aureus ATCC BAA-1720 [2]: 8 µg/mL
- MIC S. aureus ATCC 29213 [4]: 16 µg/mL
- MIC E. faecium ATCC 700221 [5]: 4 µg/mL
- MIC S. aureus ATCC BAA-44 [6]: 8 µg/mL
- MIC S. aureus ATCC BAA-1747 [7]: 16 µg/mL
- MIC B. subtilis 168 [8]: 8 µg/mL
- MIC E. coli ATCC BAA-2469 [16]: 8 µg/mL
- MIC S. aureus ATCC BAA-41 [9]: 16 µg/mL
- MIC A. baumannii ATCC 19606 [10]: >64 µg/mL
- MIC S. aureus ATCC 43300 [12]: 8 µg/mL
- MIC P. aeruginosa ATCC BAA-2108 [17]: 64 µg/mL
- MIC E. faecium ATCC 49624 [13]: 32 µg/mL
- MIC E. cloacae ATCC BAA-1143 [14]: 64 µg/mL
- MIC E. faecalis ATCC 29212 [15]: 32 µg/mL

Compound: 2-((E)-4-Hydroxystyryl)-1-methyl-4-((Z)-(3-(3-(piperidin-1-yl)propyl)benzo[d]thiazol-2(3H)-ylidene)methyl)quinolin-1-ium iodide [Compound 4e2]
- MIC S. epidermidis ATCC 12228 [1]: 8 µg/mL
- MIC S. aureus ATCC BAA-1720 [2]: 16 µg/mL
- MIC K. pneumoniae ATCC BAA-2470 [3]: 64 µg/mL
- MIC S. aureus ATCC 29213 [4]: 16 µg/mL
- MIC E. faecium ATCC 700221 [5]: 8 µg/mL
- MIC S. aureus ATCC BAA-44 [6]: 16 µg/mL
- MIC S. aureus ATCC BAA-1747 [7]: 32 µg/mL
- MIC E. coli ATCC 25922 [18]: 4 µg/mL
- MIC B. subtilis 168 [8]: 4 µg/mL
- MIC E. coli ATCC BAA-2469 [16]: 8 µg/mL
- MIC S. aureus ATCC BAA-41 [9]: 16 µg/mL
- MIC A. baumannii ATCC 19606 [10]: >64 µg/mL
- MIC S. aureus ATCC 43300 [12]: 8 µg/mL
- MIC P. aeruginosa ATCC BAA-2108 [17]: 64 µg/mL
- MIC E. faecium ATCC 49624 [13]: 16 µg/mL
- MIC E. cloacae ATCC BAA-1143 [14]: >64 µg/mL
- MIC E. faecalis ATCC 29212 [15]: >64 µg/mL

Compound: CC1CCN(CCCN2/C(=C/c3cc[n+](C)c4ccccc34)Sc3ccccc32)CC1.[I-] [Compound 4b4, (Z)-1-Methyl-4-((3-(3-(4-methylpiperidin-1-yl)propyl)benzo[d]thiazol-2(3H)-ylidene)methyl)quinolin-1-ium iodide]
- Increase of MIC after 35 passages [19]: 8 fold
- MIC ([1]; Staphylococcus epidermidis, ATCC12228, read-out: MIC S. epidermidis ATCC 12228): 0.25 µg/mL
- MIC [20]: 1 to 8 µg/mL
- Effect on Z-ring formation (GFP-FtsZ localization) [21]: promoted the mislocalization of the FtsZ protein
- MIC ([2]; Staphylococcus aureus, ATCCBAA1720|MRSA, read-out: MIC S. aureus ATCC BAA-1720): 8 µg/mL
- MIC ([4]; ATCC29213): 2 µg/mL
- MIC ([4]; ATCC29213, read-out: MIC S. aureus ATCC 29213): 2 µg/mL
- MIC ([4]; ATCC29213, read-out: S. aureus ATCC 29213 (MIC)): 2 µg/mL
- MIC ([5]; Enterococcus faecium, ATCC700221): 16 µg/mL
- MIC ([5]; read-out: MIC against VRE): 2 to 16 µg/mL
- IC50 [22]: 23.4 µg/mL
- MIC ([7]; Staphylococcus aureus, ATCCBAA1747|MRSA, read-out: MIC S. aureus ATCC BAA-1747): 4 µg/mL
- MIC ([18]; Escherichia coli, ATCC25922, read-out: MIC E. coli ATCC 25922): 2 µg/mL
- Kd [23]: 3.23 µM
- MIC ([9]; Staphylococcus aureus, ATCCBAA41|MRSA, read-out: MIC S. aureus ATCC BAA-41): 1 µg/mL
- Effect on GTPase activity of SaFtsZ [24]: did not show any effect
- Effect on FtsZ polymerization at a concentration gradient [11]: enhance FtsZ polymerization in a dose-dependent manner
- Light scattering signal compared to control (FtsZ polymerization) [11]: significant increase in light scattering signal
- MIC [25]: 2 µg/mL
- MIC ([12]; Staphylococcus aureus, ATCC43300|MRSA, read-out: MIC S. aureus ATCC 43300): 8 µg/mL
- IC50 [26]: 20.2 µg/mL
- IC50 [27]: 18.6 µg/mL
- MIC ([13]; Enterococcus faecium, ATCC49624, read-out: MIC E. faecium ATCC 49624): 8 µg/mL
- MIC ([15]; Enterococcus faecalis, ATCC29212, read-out: MIC E. faecalis ATCC 29212): 16 µg/mL
